Measured values reported in ChEMBL document CHEMBL3739335, “Phosphonooxymethyl Prodrug of Triptolide: Synthesis, Physicochemical Characterization, and Efficacy in Human Colon Adenocarcinoma and Ovarian Cancer Xenografts” (J Med Chem, 2015).
Activity calls are given as the source filed them. The calls are words filed in the database; no cut-off is given here.

Columns and labels:
[1] = Chemical stability of the compound in buffer assessed as compound remaining at pH 1 after 1 hr by HPLC analysis; format: physicochemical; conditions: read-out: Stability
[2] = Chemical stability of the compound in buffer assessed as compound remaining at pH 1 after 2 hrs by HPLC analysis; format: physicochemical; conditions: read-out: Stability
[3] = Chemical stability of the compound in buffer assessed as compound remaining at pH 1 after 4 hrs by HPLC analysis; format: physicochemical; conditions: read-out: Stability
[4] = Chemical stability of the compound in buffer assessed as compound remaining at pH 1 after 8 hrs by HPLC analysis; format: physicochemical; conditions: read-out: Stability
[5] = Chemical stability of the compound in buffer assessed as compound remaining at pH 1 after 24 hrs by HPLC analysis; format: physicochemical; conditions: read-out: Stability
[6] = Chemical stability of the compound in buffer assessed as compound remaining at pH 4 after 1 hr by HPLC analysis; format: physicochemical; conditions: read-out: Stability
[7] = Chemical stability of the compound in buffer assessed as compound remaining at pH 4 after 2 hrs by HPLC analysis; format: physicochemical; conditions: read-out: Stability
[8] = Chemical stability of the compound in buffer assessed as compound remaining at pH 4 after 24 hrs by HPLC analysis; format: physicochemical; conditions: read-out: Stability
[9] = Chemical stability of the compound in buffer assessed as compound remaining at pH 6 after 8 hrs by HPLC analysis; format: physicochemical; conditions: read-out: Stability
[10] = Chemical stability of the compound in buffer assessed as compound remaining at pH 7.4 after 4 hrs by HPLC analysis; format: physicochemical; conditions: read-out: Stability
[11] = Chemical stability of the compound in buffer assessed as compound remaining at pH 9 after 1 hr by HPLC analysis; format: physicochemical; conditions: read-out: Stability
[12] = Chemical stability of the compound in buffer assessed as compound remaining at pH 9 after 2 hrs by HPLC analysis; format: physicochemical; conditions: read-out: Stability
[13] = Chemical stability of the compound in buffer assessed as compound remaining at pH 9 after 24 hrs by HPLC analysis; format: physicochemical; conditions: read-out: Stability
[14] = Stability of the compound in simulated intestinal fluid assessed as compound remaining at pH 7.5 after 4 hrs by HPLC analysis; format: ADME; conditions: read-out: Stability
Method in brief: (§1)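 Drug incubated in simulated gastric fluid or simulated intestinal fluid and sampled at 0, 1, 2, 4, 8 and 24 h. Percent remaining was measured by reversed-phase C18 HPLC with photodiode-array detection, using a 20-min gradient of 10–70% acetonitrile against 10 mM sodium phosphate buffer at pH 7.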

[15] = Stability of the compound in simulated intestinal fluid assessed as compound remaining at pH 7.5 after 24 hrs by HPLC analysis; format: ADME; conditions: read-out: Stability; method in brief: as §1
[16] = Chemical stability of the compound in buffer assessed as pseudo-first-order rate constant at 4 degC at pH 7.4 by Arrhenius plot analysis; format: physicochemical
Method in brief: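 Pseudo-first-order kobsd at each temperature was fitted to an Arrhenius plot, which was extrapolated to 25 and 4 °C. t1/2 and t90 (time for 10% loss) were calculated from the extrapolated kobsd.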

alkaline phosphatase = target: T1, alkaline phosphatase (Bos taurus, UniProt P09487); assay: Half life of the compound in glycine buffer assessed as bovine intestinal mucosal alkaline phosphatase-mediated compound degradation at pH 9.8; format: ADME; conditions: cattle
T1 sequence (P09487 whole entry): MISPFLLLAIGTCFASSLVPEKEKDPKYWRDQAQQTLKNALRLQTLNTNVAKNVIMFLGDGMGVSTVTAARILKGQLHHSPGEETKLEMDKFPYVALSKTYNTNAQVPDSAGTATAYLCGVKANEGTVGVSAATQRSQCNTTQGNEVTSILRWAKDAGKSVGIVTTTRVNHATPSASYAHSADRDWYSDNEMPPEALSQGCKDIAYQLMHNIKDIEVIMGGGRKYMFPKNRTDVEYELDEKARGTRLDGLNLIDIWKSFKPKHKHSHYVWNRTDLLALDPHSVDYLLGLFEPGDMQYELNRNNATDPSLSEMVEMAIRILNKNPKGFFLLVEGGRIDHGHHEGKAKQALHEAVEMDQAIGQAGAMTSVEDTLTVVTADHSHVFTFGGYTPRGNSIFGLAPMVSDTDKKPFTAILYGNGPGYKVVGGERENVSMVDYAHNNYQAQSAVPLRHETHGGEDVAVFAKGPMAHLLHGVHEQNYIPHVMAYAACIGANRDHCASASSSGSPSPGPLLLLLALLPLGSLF
Method in brief: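 Conversion in glycine buffer pH 9.8 with alkaline phosphatase from bovine intestinal mucosa; loss of compound and formation of triptolide followed, first-order fit for half-life. Control run in same buffer without enzyme for 1 h.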

HT-29 = assay: Antitumor activity against human HT-29 cells xenografted in athymic nude mouse at 0.9 mg/kg, ip qd administered for 2 weeks followed by 3 times per week; format: functional, organism-based
Method in brief: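 Female athymic nude mice, 7–9 weeks, implanted s.c. on right flank with 1.74 × 10^6 HT-29 cells (ATCC, mycoplasma/rodent-pathogen tested) in 50% Matrigel/50% McCoy's 5A; randomized at mean tumor 110 mm3, 10/group. IP dosing in USP saline, 0.2 mL, over a 28-day treatment period. Tumor volume by caliper (L × W2/2) at least twice weekly, tumor weight at necropsy, survival, body weight.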

Mus musculus [17] = assay: Toxicity in athymic nude mouse xenografted with human HT-29 cells assessed as weight gain at 0.9 mg/kg, ip administered 14 days measured post last dose; format: organism-based; conditions: in vivo, 336 h
Method in brief: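 Female athymic nude mice, 7–9 weeks old, received 1.74 × 10^6 HT-29 cells subcutaneously in the right flank in 50% Matrigel/McCoy's 5A. Randomized at 110 mm3, 10 per group. Intraperitoneal dosing in USP saline (0.2 mL) over a 28-day period on the stated schedule. Body weights were taken twice weekly; clinical signs and survival were recorded.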

Mus musculus [18] = assay: Toxicity in athymic nude mouse xenografted with human HT-29 cells assessed as skin irritation at 0.9 mg/kg, ip administered 14 days measured post last dose; format: organism-based; conditions: in vivo, 336 h
Mus musculus [19] = assay: Toxicity in athymic nude mouse xenografted with human A2780 cells assessed as anorexia at 1.2 mg/kg, po administered for 30 days; format: organism-based; conditions: in vivo, 720 h
Method in brief: (§2)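 Female athymic nude mice, 7–9 weeks old, received 2.5 × 10^6 A2780 cells subcutaneously in the flank in 50% Matrigel/RPMI 1640. Mice were randomized at a mean tumor volume of 188 mm3, 10 per group. Daily oral gavage in USP saline (0.2 mL) for 30 days, dosed on group-mean body weight. Clinical signs, survival and body weights were recorded.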

Mus musculus [20] = assay: Toxicity in athymic nude mouse xenografted with human A2780 cells assessed as survival at 0.6 to 0.9 mg/kg, ip administered for 30 days; format: organism-based; conditions: in vivo, 720 h
Method in brief: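 Female athymic nude mice, 7–9 weeks old, carried subcutaneous flank A2780 xenografts (2.5 × 10^6 cells in 50% Matrigel). Randomized at 188 mm3 mean tumor volume, 10 per group. Daily intraperitoneal dosing in USP saline (0.2 mL) for 30 days, based on group-mean weight. Survival and clinical signs were monitored.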

Mus musculus [21] = assay: Toxicity in athymic nude mouse xenografted with human A2780 cells assessed as mortality at 0.6 to 0.9 mg/kg, po administered for 30 days; format: organism-based; conditions: in vivo, 720 h; method in brief: as §2
[22] = Stability of the compound in simulated gastric fluid assessed as compound remaining after 1 hr by HPLC analysis
[23] = Stability of the compound in simulated gastric fluid assessed as compound remaining after 2 hrs by HPLC analysis

Compound `CC(C)[C@]12O[C@H]1[C@@H]1O[C@]13[C@]1(O[C@H]1C[C@H]1C4=C(CC[C@@]13C)C(=O)OC4)[C@@H]2OCOP(=O)([O-])[O-].[Na+].[Na+]` [MINNELIDE] has a remaining at 1 h [1] of 89%, a remaining at 2 h [2] of 79% and a remaining at 4 h [3] of 62%. The remaining at 8 h [4] was 39%, the remaining at 24 h [5] was 0% and the remaining at 1 h [6] was 100%. It also gave a remaining at 2 h [7] of 100%, a remaining at 24 h [8] of 99% and a remaining at 8 h [9] of 100%. It also gave a remaining at 4 h [10] of 100%, a remaining at 1 h [11] of 100% and a remaining at 2 h [12] of 100%. The remaining at 24 h [13] was 100%, the remaining at 4 h [14] was 100% and the remaining at 24 h [15] was 99%. The K [16] was 6.5 ×10⁻⁶ /hr, the half-life (alkaline phosphatase) was 2 min and the Activity (HT-29) was “Active”. For the same compound, the Activity (Mus musculus [17]) was “Toxic”, the Activity (Mus musculus [18]) was “Toxic” and the Activity (Mus musculus [19]) was “Toxic”. For the same compound, the Activity (Mus musculus [20]) was “Non-toxic”, the Activity (Mus musculus [21]) was “Toxic” and the remaining at 1 h [22] was 93%. It also gave a remaining at 2 h [23] of 85%.
